Laboratory results taken from the EternaBench riboswitch data.

Test system: MS2 coat protein
Test: apparent Kd, MS2 coat protein; higher = weaker binding; RNA-MaP array; FMN 200 µM where present
Procedure, shortened: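 Each design was made on Illumina sequencing-chip clusters by stalled E. coli RNA polymerase and titrated with SNAP-549-labelled MS2 coat protein from 0.7 or 1.5 nM, doubling to 3 µM, in the absence and then the presence of constant ligand. The buffer was 100 mM Tris-HCl pH 7.5, 80 mM KCl, 4 mM MgCl2, BSA, DTT, yeast tRNA and Tween-20. The apparent Kd is the median of filtered per-cluster fits of binding curves, with green signal normalised to red-channel RNA signal and control-cluster median Fmax.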

[1] = designed as: OFF switch for flavin mononucleotide, no ligand
[2] = ligand present: flavin mononucleotide, designed as: OFF switch for flavin mononucleotide
[3] = designed as: ON switch for flavin mononucleotide, no ligand
[4] = ligand present: flavin mononucleotide, designed as: ON switch for flavin mononucleotide

Sequence	apparent Kd [1]	apparent Kd [2]	apparent Kd [3]	apparent Kd [4]
GCACGGUAUGUAGGAUAUGCAUAGCAUUGCUAUGCAGAAGGACAUGAGGAUCACCCAUGUAUGUAUUCCAUACUAAUCCCGUGU	0.00555 µM	0.0052 µM	–	–
ACACAUGAGGAUCACCCAUGUAGCUGGCGUCUGUGCCAGCCACAGGAUAUACGGCAACACAAGCCGUAGAAGGGUGAUAAACAC	–	–	0.0853 µM	0.0365 µM
GUCAUACAUGAGGAUCACCCAUGUGAGGAUAUGAGUGGUGCUGAUAGGUCGGCACCACUCAGAAGGCGCAUGAU	0.0771 µM	0.293 µM	–	–
AUAAAACAUGAGGAUCACCCAUGUAGAAACAUGGGAGGAUAUACAAAGACGAAAGUCAAAGUAGAAGGCCUAAAAG	–	–	0.462 µM	0.311 µM
AGAUCACAUGAGGAUCACCCAUGUGAGGAUAUGAUACUAUGUACUUCGGUACAUAGUAUCAGAAGGCAUAUGAA	0.0277 µM	0.0334 µM	–	–
GGAUCCAACACAGGAUAUGCUGGACUUUGUCCAGCAGAAGGGUGAAGAACAUGAGGAUCACCCAUGUGGAUCCAUAUAUUUAAC	–	–	0.24 µM	0.0168 µM
AGUGAGCAGACAGGAUAUCCACUCAGGUCUGAGUCAACGACAUGAGGAUCACCCAUGUCCUAAAAGGAGAAGGGUCAUGGUCGU	–	–	0.198 µM	0.107 µM
CCUCGACAUGAGGAUCACCCAUGUCAGGAUAUUGUGUUUUGGGUUUUUUACCUUUAGGCAAGAAGGGAUGUGUG	0.0164 µM	0.0241 µM	–	–
UCUAUGUAAGAGAAGGAGGACUUCAUGAGGAUCACCCAUGUGUUAGUACUUAGGAUAUUUGACAACAUGAGGAUCACCCAUGUC	–	–	0.0657 µM	0.0617 µM
GUUUGUUUUUAGAAGGUGCCGGCGAGAGCCGCAACAUGAGGAUCACCCAUGUGUCGGUGACGACGCAAGGAUAUGGAGGUGGAU	–	–	0.127 µM	0.0778 µM
CUCUUGUCAGGAUAUACGUACGCUUCGGCGGCGAGGAUCAUGUAGAAGGGACAUGAGGAUCACCCAUGUUAGAC	0.0416 µM	0.044 µM	–	–
AGAUGUGAACAUGAGGAUCACCCAUGUGACUAGGUUUAUUUCAGAAGGCAUUAAUAGAGAUUAUAUGAGGAUAUGAAGUUUUAA	–	–	0.0118 µM	0.00711 µM
AUCAUUCGUGUAGGAUAUGCGUGGCGAAGCUAUGCAGAAGGACAUGAGGAUCACCCAUGUCUUUCUGUCUGUGUACAGACAGGA	0.0222 µM	0.0948 µM	–	–
AGCUGUGGCCGAGGAUAUCAAGAACCAUGGAAAACCAUGGAACCUUGACAUGAGGAUCACCCAUGUGAGAAGGCGGUCUCAGCA	0.0144 µM	0.0117 µM	–	–
GUAGCAUAGGCAGGAUAUUCAUAUAAUAAAUAAACAUGAGGAUCACCCAUGUGGCGAAAGCCUUGGGAGAAGGGCCAAUGCUAC	–	–	0.933 µM	0.0609 µM
GCUAGUCAUGUCAGGAUAUGCAGAUCCUUGGAUCUGCAGAAGGGACAUGAGGAUCACCCAUGUGCCUAGCUAGC	0.041 µM	0.317 µM	–	–
UGAUAGGACAGAGGAUAUACAGAUAGGAUCUACUAUCAAACAGUCCUUACAUGAGGAUCACCCAUGUAGAAGGCUGUCCUAUCU	0.0198 µM	0.0858 µM	–	–
AAUAACAGAGGAUAUACUAUUUUAUGUGUUUGUUGUUUUAAACAUGAGGAUCACCCAUGUAGAAGGCUGAAUGA	0.0228 µM	0.0276 µM	–	–
GAUCAACAUGAGGAUCACCCAUGUGAGGAUAUGAUACUAUGUACUUCGGUACAUAGUAUCAGAAGGCACAUUGA	0.0872 µM	0.367 µM	–	–

Sequence	apparent Kd [1]	apparent Kd [2]	apparent Kd [3]	apparent Kd [4]
CCGGAAAUGAAGGAUAUAGGAGUCGAUAGACACCUAGAAGGUCAUACAUGAGGAUCACCCAUGUGUCCUACCGG	0.0152 µM	0.031 µM	–	–
UGCCUGAGUCGAGGAUAUUAUGGAUCAAUUAAUACAUGAGGAUCACCCAUGUAAUUAAUUUAACAUGAGAAGGUGACUCAGGCU	–	–	0.0122 µM	0.0102 µM
AAAAAACAUGAGGAUCACCCAUGUCAGGAUAUCUGUAUUCAAUCCUCGGAUUGAAUACAGAGAAGGGACAAAAA	0.0378 µM	0.0546 µM	–	–
CCGGGUUAUGUUAGGAUAUGUAGGCCGCAACCGGAACAGAAGGGACAUGAGGAUCACCCAUGUGAUAUUCCCGG	0.0233 µM	0.0307 µM	–	–
UGUGCGUAUGUGAGGAUAUGCUGGUCCUUGGAUCGGCAGAAGGCACAUGAGGAUCACCCAUGUGGUGUCGUACU	0.483 µM	0.0266 µM	–	–
UGUUGUUCAGGAUAUGAUGUCUUAUACAUGAGGAUCACCCAUGUGGGUCCUGAUUUGGCGUCAGAAGGGAAUGUUG	0.551 µM	0.569 µM	–	–
GCGUUGAACGAGAAGGCCACUACAUGAGGAUCACCCAUGUCGUAGAGUAUUGGAGGAUAUCGAUAGGCGUCUCAUGAGGACAUA	0.0236 µM	0.0116 µM	–	–
UUGAUAAAUUAGAAGGCGUGAUAAAAUACAAUAAACAUGAGGAUCACCCAUGUGUACCCAUGUUAUGAGGAUAUAGACAUUUAU	–	–	0.365 µM	0.245 µM
GCGUAAAAUGUAGGAUAUGACACAGGAAACUGGUCAGAAGGACAUGAGGAUCACCCAUGUAAAAUGUUCAAGAAUAACUCAUGC	–	0.172 µM	–	–
GUCAGCUAGUGAGGAUAUACAACACUGCUUCGGCAGUGUAUUAAGAUCACAUGAGGAUCACCCAUGUAGAAGGCACGAGCUGAU	0.0138 µM	0.273 µM	–	–
CGUUCACAUGAGGAUCACCCAUGUCAGAUUUGGUCAGGAUAUGGUCUGCUUUCGCUAUUUCCAGAAGGGACUUUUG	–	–	0.0286 µM	0.0248 µM
AGAUAACACCAGAAGGACAUGAGGAUCACCCAUGUAGGAUAUGGGCAUCACUCGAGAAAGAUACGACCAAAAGGACACGCGAUC	–	–	0.085 µM	0.0103 µM
CCCGUGUUAGGAUAUACGGCACACCCGCCAGCGGGUAUAUAGUAGAAGGAACAUGAGGAUCACCCAUGUAUAGC	0.0161 µM	0.0466 µM	–	–
GCGAUGUUAGGAUAUUGCAUGUAGUGGGUUCCCAGCUGCGUUAAGAAGGGACAUGAGGAUCACCCAUGUGAUGA	0.497 µM	0.384 µM	–	–
AUAAUAAAGGAGGAUAUCGUAUCGGAAACGAUACGAGAAGGUCUAACAUGAGGAUCACCCAUGUUCCUCAAAUA	0.0436 µM	0.068 µM	–	–
UAAUAAAACGAUCGGCGAUCCAUACAUGAGGAUCACCCAUGUAGAAGGGACUCUACAAAGUAGAGUCAGGAUAUACAAGAUCGA	0.01 µM	0.124 µM	–	–
UUAAUUUGAGGAUAUACAUUUAACCACAUGAGGAUCACCCAUGUAAUAUCAUGUAUUUGUGUAGAAGGCAGAAUGC	0.0188 µM	0.0175 µM	–	–
UUAUAAAGAGUGAGGAUAUGCUGGUCCUUGGAUCAGCAGAAGGCACAUGAGGAUCACCCAUGUAAAAUAAUAUU	0.0284 µM	0.0413 µM	–	–
UGUGUUAUCGGAGGAUAUCGAUAUCAAACAUGAGGAUCACCCAUGUUGAGGAUCACCCAUGUCCACGAGAAGGCCGGCGUAGUG	–	–	0.0181 µM	0.0183 µM

Sequence	apparent Kd [1]	apparent Kd [2]	apparent Kd [3]	apparent Kd [4]
AAGUCAGCAGGAUAUGCGAUGGUGUACUAGGUAGUUUACCCACAUGAGGAUCACCCAUGUAGAAGGGCUGGCUA	0.0591 µM	0.148 µM	–	–
UCUCGACAUGAGGAUCACCCAUGUCAGGAUAUUGUGUUUUGGGUUUUUUACCUUUUGGCAAGAAGGGAUGUGUG	0.023 µM	0.0221 µM	–	–
CGUGCGUAUGUGAGGAUAUGCUGGUCCUUGGAUCGGCAGAAGGCACAUGAGGAUCACCCAUGUGGUGUCGUACC	0.187 µM	0.0359 µM	–	–
CGAUACAUGAGGGUCUCCCAUGACAUGAGGAUCACCCAUGUGCAGGAUAUACGUGUGAUGGUAUAGUAGAAGGGCAGUCUAUGU	0.0706 µM	0.0999 µM	–	–
AAAAAACAUGAGGAUCACCCAUGUAAAAAAAUCGCAGGAUAUAAGGUCGCGAAAGCGACCUUAGAAGGGCGAUCCU	–	–	0.267 µM	0.0781 µM
UGAUACAUGAGGAUCUCCCAUGACAUGAGGAUCACCCAUGUGCAGGAUAUACGUGUGAUAAUAUAGUAGAAGGGCAGUCUAUGU	0.189 µM	0.248 µM	–	–
GUGCGGUAGGAGAAGGACGGAGGGUUCUUUUCAUACAUGAGGAUCACCCAUGUAGGAUAUCCUACCUCACGCGGCCUACUACAG	0.00811 µM	0.0114 µM	–	–
UUCAUGUGAGGAUAUAGUACUCUUUCUAUUAUUAUUGAGUAUUAGAAGGCACAUGAGGAUCACCCAUGUAGUAC	0.0307 µM	0.0164 µM	–	–
AUUGUGUGAGGAUAUUAGUAGUAGAUAAAUGGAGUUGUAACUGAGAAGGCACAUGAGGAUCACCCAUGUUCCUU	0.0187 µM	0.0246 µM	–	–
AAGUUUAACGAAGGAUAUGGUUACAUGAGGAUCACCCAUGUAUUUUUUGUGAUCUUGUUUAAGUUCCAGAAGGUCGUAUACAUA	0.0954 µM	0.305 µM	–	–
UUUUGGUAAGGAUAUGCGUAGAUCUCGGAAACGAGAUCUACGCAGAAGGUACAUGAGGAUCACCCAUGUUGAUU	0.0242 µM	0.0833 µM	–	–
AGUAACAGAGGAUAUACUGUUUUAUGUGUUUAUUGUUUUGAACAUGAGGAUCACCCAUGUAGAAGGCUGAAUAA	0.0233 µM	0.0209 µM	–	–
GGCGUGUGAGGAUAUCUGAUGUCUAACUUCGGUUAGACAUCAGAGAAGGCACAUGAGGAUCACCCAUGUCCGCC	0.0675 µM	0.0619 µM	–	–
UACAUGAGGAUCACCCAUGUUUUGUCGUGUAUGGUAUUUAUCUAGGAUAUCAAUUUGUUAAUUUAUGAGAAGGAGAAUAUUAAU	0.0353 µM	0.0383 µM	–	–
UCAUAAUAGAUCCUAUUUAUCUACAUGAGGAUCACCCAUGUGCAGGAUAUGCUAAAAUUAAAAUAGCAGAAGGGCAAUAUCAGC	0.109 µM	0.365 µM	–	–
GCUAUCGAUGUAGGAUAUGCUAGGGAAACCCUGGCAGAAGGACAUGAGGAUCACCCAUGUCAAUGAGUGAAGAGAAGAGAUGGC	0.0433 µM	0.127 µM	–	–
CGUUUAUUUAUGGGAUUAUAUUAUGAGGAUAUCAAUAUUUAUUACAUGAGGAUCACCCAUGUUAAUGAGAAGGCAUAAUUAACG	–	–	0.00953 µM	0.0063 µM
UUUUACGUUUCGUAGCAGUGUCAUCGAGAAGGCCCUGACAUGAGGAUCACCCAUGUUGUUACAUGGGAGGAUAUCGAUGAUAAA	–	–	0.0159 µM	0.00575 µM
